≈ marks a conversion by molar mass, not a printed value.
How the values were obtained:
Cyberlindnera jadinii = assay: Antifungal activity against Candida utilis after 24 hrs by NCCLS two fold broth microdilution method; assay type: functional; settings: Williopsis jadinii
In short: (§1)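 Two-fold serial microdilution following NCCLS. A spore suspension in sterile distilled water was prepared from one-day-old cultures grown on Sabouraud agar and adjusted to a final 1–5 × 10^3 spores/mL. DMSO stocks were diluted in RPMI 1640 to eleven concentrations (0.5–512 µg/mL), inoculated and held at 35 °C for 24 h. Growth was read visually and spectrophotometrically, MIC was the lowest concentration with complete inhibition, and runs were in triplicate.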

Candida albicans = assay: Antifungal activity against Candida albicans ATCC 76615 after 24 hrs by NCCLS two fold broth microdilution method; assay type: functional; settings: ATCC 76615, 24 h; in short: as §1
Pseudomonas aeruginosa = assay: Antibacterial activity against Pseudomonas aeruginosa ATCC 27853 after 24 hrs by NCCLS two fold broth microdilution method; assay type: functional; settings: ATCC 27853, 24 h
In short: (§2)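 Two-fold serial broth microdilution in 96-well plates following NCCLS. Plates were inoculated and incubated at 37 °C for 24 h, with growth read visually and spectrophotometrically. MIC was taken as the lowest concentration giving complete growth inhibition. Run in triplicate, with a DMSO-plus-inoculum solvent control.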

Staphylococcus aureus [1] = assay: Antibacterial activity against Staphylococcus aureus ATCC 25923 after 24 hrs by NCCLS two fold broth microdilution method; assay type: functional; settings: ATCC 25923, 24 h
In short: as §2, with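 “NCCLS. Compounds were dissolved in DMSO as stocks, then diluted in Mueller–Hinton broth to final concentrations of 0.5–512 µg/mL.” for “NCCLS.”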

Escherichia coli = assay: Antibacterial activity against Escherichia coli ATCC 8099 after 24 hrs by NCCLS two fold broth microdilution method; assay type: functional; settings: ATCC 8099, 24 h; in short: as §2
Aspergillus flavus [2] = assay: Antifungal activity against Aspergillus flavus after 24 hrs by NCCLS two fold broth microdilution method; assay type: functional; in short: as §1
Micrococcus luteus = assay: Antibacterial activity against Micrococcus luteus ATCC 4698 after 24 hrs by NCCLS two fold broth microdilution method; assay type: functional; settings: NCTC 2665, 24 h
In short: as §2, with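 “NCCLS. Compounds were dissolved in DMSO as stocks, then diluted in Mueller–Hinton broth to final concentrations of 0.5–512 µg/mL.” for “NCCLS.”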

Salmonella typhi = assay: Antibacterial activity against Bacillus typhi after 24 hrs by NCCLS two fold broth microdilution method; assay type: functional, Salmonella enterica subsp. enterica serovar Typhi; settings: Salmonella enterica
In short: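 Two-fold serial broth microdilution per NCCLS. DMSO stocks diluted in Mueller–Hinton broth to 512, 256, 128, 64, 32, 16, 8, 4, 2, 1, 0.5 µg/mL. Chloromycin and norfloxacin as reference drugs; DMSO with inoculum, no drug, as solvent control. Incubation 37 °C for 24 h. Growth read visually and spectrophotometrically. MIC is the lowest concentration completely inhibiting growth; triplicate.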

Bacillus = assay: Antibacterial activity against Bacillus proteus ATCC 13315 after 24 hrs by NCCLS two fold broth microdilution method; assay type: functional; settings: ATCC 13315, 24 h
In short: as §2, with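 “NCCLS. Compounds were dissolved in DMSO as stocks, then diluted in Mueller–Hinton broth to final concentrations of 0.5–512 µg/mL.” for “NCCLS.”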

Aspergillus flavus [3] = assay: Potency index, ratio of Fluconazole MIC to compound MIC for Aspergillus flavus; assay type: functional
Saccharomyces cerevisiae = assay: Antifungal activity against Saccharomyces cerevisiae after 24 hrs by NCCLS two fold broth microdilution method; assay type: functional; in short: as §1
Bacillus subtilis = assay: Antibacterial activity against Bacillus subtilis ATCC 21216 after 24 hrs by NCCLS two fold broth microdilution method; assay type: functional; settings: ATCC 21216, 24 h
In short: as §2, with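 “NCCLS. Compounds were dissolved in DMSO as stocks, then diluted in Mueller–Hinton broth to final concentrations of 0.5–512 µg/mL.” for “NCCLS.”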

Staphylococcus aureus [4] = assay: Antibacterial activity against methicillin-resistant Staphylococcus aureus N315 after 24 hrs by NCCLS two fold broth microdilution method; assay type: functional; settings: N315, 24 h
In short: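 Two-fold serial broth microdilution per NCCLS. Chloromycin and norfloxacin as reference drugs; DMSO with inoculum, no drug, as solvent control. Incubation 37 °C for 24 h. Growth read visually and spectrophotometrically. MIC is the lowest concentration completely inhibiting growth; triplicate.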

Pichia norvegensis = assay: Antifungal activity against Candida mycoderma after 24 hrs by NCCLS two fold broth microdilution method; assay type: functional

Row | SMILES | MIC (Cyberlindnera jadinii) | MIC (Candida albicans) | MIC (Pseudomonas aeruginosa) | MIC (Staphylococcus aureus [1]) | MIC (Escherichia coli) | MIC (Aspergillus flavus [2]) | MIC (Micrococcus luteus) | MIC (Salmonella typhi) | MIC (Bacillus) | Ratio (Aspergillus flavus [3]) | MIC (Saccharomyces cerevisiae) | MIC (Bacillus subtilis) | MIC (Staphylococcus aureus [4]) | MIC (Pichia norvegensis)
1 | Nc1ccc(S(=O)(=O)Cc2nc3ccccc3n2Cc2ccccc2F)cc1 | 4 µg/mL (≈ 10.1 µM) | 128 µg/mL (≈ 324 µM) | 512 µg/mL (≈ 1290 µM) | 64 µg/mL (≈ 162 µM) | 4 µg/mL (≈ 10.1 µM) | 32 µg/mL (≈ 80.9 µM) | 32 µg/mL (≈ 80.9 µM) | 16 µg/mL (≈ 40.5 µM) | 256 µg/mL (≈ 647 µM) | 8 | 8 µg/mL (≈ 20.2 µM) | 16 µg/mL (≈ 40.5 µM) | 64 µg/mL (≈ 162 µM) | 8 µg/mL (≈ 20.2 µM)
2 | CC(=O)Nc1ccc(S(=O)(=O)Cc2nc3ccccc3n2Cc2cccc(Cl)c2)cc1 | 512 µg/mL (≈ 1130 µM) | 512 µg/mL (≈ 1130 µM) | 256 µg/mL (≈ 564 µM) | 32 µg/mL (≈ 70.5 µM) | 64 µg/mL (≈ 141 µM) | 256 µg/mL (≈ 564 µM) | 64 µg/mL (≈ 141 µM) | 128 µg/mL (≈ 282 µM) | 128 µg/mL (≈ 282 µM) |  | 128 µg/mL (≈ 282 µM) | 128 µg/mL (≈ 282 µM) | 128 µg/mL (≈ 282 µM) | 256 µg/mL (≈ 564 µM)
3 | CCCCCCCCCCCCn1c(CS(=O)(=O)c2ccc(NC(C)=O)cc2)nc2ccccc21 | 512 µg/mL (≈ 1030 µM) | 512 µg/mL (≈ 1030 µM) | 512 µg/mL (≈ 1030 µM) | 512 µg/mL (≈ 1030 µM) | 256 µg/mL (≈ 514 µM) | 512 µg/mL (≈ 1030 µM) | 512 µg/mL (≈ 1030 µM) | 512 µg/mL (≈ 1030 µM) | 512 µg/mL (≈ 1030 µM) |  | 512 µg/mL (≈ 1030 µM) | 512 µg/mL (≈ 1030 µM) | 512 µg/mL (≈ 1030 µM) | 512 µg/mL (≈ 1030 µM)
4 | CC(=O)Nc1ccc(S(=O)(=O)Cc2nc3ccccc3n2Cc2ccccc2F)cc1 | 32 µg/mL (≈ 73.1 µM) | 256 µg/mL (≈ 585 µM) | 128 µg/mL (≈ 293 µM) | 512 µg/mL (≈ 1170 µM) | 256 µg/mL (≈ 585 µM) | 64 µg/mL (≈ 146 µM) | 32 µg/mL (≈ 73.1 µM) | 64 µg/mL (≈ 146 µM) | 128 µg/mL (≈ 293 µM) |  | 512 µg/mL (≈ 1170 µM) | 64 µg/mL (≈ 146 µM) | 128 µg/mL (≈ 293 µM) | 512 µg/mL (≈ 1170 µM)
5 | Nc1ccc(S(=O)(=O)Cc2nc3ccccc3n2CCCCCn2c3ccccc3c3ccccc32)cc1 | 512 µg/mL (≈ 980 µM) | 512 µg/mL (≈ 980 µM) | 512 µg/mL (≈ 980 µM) | 512 µg/mL (≈ 980 µM) | 64 µg/mL (≈ 122 µM) | 128 µg/mL (≈ 245 µM) | 512 µg/mL (≈ 980 µM) | 64 µg/mL (≈ 122 µM) | 512 µg/mL (≈ 980 µM) |  | 64 µg/mL (≈ 122 µM) | 32 µg/mL (≈ 61.2 µM) | 128 µg/mL (≈ 245 µM) | 16 µg/mL (≈ 30.6 µM)
6 | Nc1ccc(S(=O)(=O)Cc2nc3ccccc3n2Cc2ccc(Cl)cc2)cc1 | 32 µg/mL (≈ 77.7 µM) | 256 µg/mL (≈ 621 µM) | 256 µg/mL (≈ 621 µM) | 256 µg/mL (≈ 621 µM) | 64 µg/mL (≈ 155 µM) | 128 µg/mL (≈ 311 µM) | 8 µg/mL (≈ 19.4 µM) | 512 µg/mL (≈ 1240 µM) | 256 µg/mL (≈ 621 µM) |  | 64 µg/mL (≈ 155 µM) | 8 µg/mL (≈ 19.4 µM) | 256 µg/mL (≈ 621 µM) | 16 µg/mL (≈ 38.8 µM)
7 | Nc1ccc(S(=O)(=O)Cc2nc3ccccc3n2Cc2ccccc2Cl)cc1 | 512 µg/mL (≈ 1240 µM) | 16 µg/mL (≈ 38.8 µM) | 16 µg/mL (≈ 38.8 µM) | 16 µg/mL (≈ 38.8 µM) | 128 µg/mL (≈ 311 µM) | 32 µg/mL (≈ 77.7 µM) | 64 µg/mL (≈ 155 µM) | 16 µg/mL (≈ 38.8 µM) | 256 µg/mL (≈ 621 µM) |  | 512 µg/mL (≈ 1240 µM) | 16 µg/mL (≈ 38.8 µM) | 32 µg/mL (≈ 77.7 µM) | 512 µg/mL (≈ 1240 µM)
8 | CCn1c(CS(=O)(=O)c2ccc(NC(C)=O)cc2)nc2ccccc21 | 64 µg/mL (≈ 179 µM) | 64 µg/mL (≈ 179 µM) | 32 µg/mL (≈ 89.5 µM) | 128 µg/mL (≈ 358 µM) | 256 µg/mL (≈ 716 µM) | 64 µg/mL (≈ 179 µM) | 128 µg/mL (≈ 358 µM) | 64 µg/mL (≈ 179 µM) | 64 µg/mL (≈ 179 µM) |  | 512 µg/mL (≈ 1430 µM) | 32 µg/mL (≈ 89.5 µM) | 128 µg/mL (≈ 358 µM) | 256 µg/mL (≈ 716 µM)

From ChEMBL document CHEMBL4138085, “Design, synthesis and antimicrobial evaluation of novel benzimidazole-incorporated sulfonamide analogues” (Eur J Med Chem, 2017)
